The source made the active and inactive calls. No cut-off for these calls is given here.
How the values were obtained:
[1] = system: TA3-MTX-R; test: Induction of mitochondrial swelling in mouse TA3-MTX-R cell mitochondria at 0.15 mM by UV/vis spectrophotometer analysis in presence of N-acetylcysteine; type: functional
[2] = system: TA3/Ha; test: Induction of apoptosis in mouse TA3/Ha cells assessed as caspase 3 activation at 0.5 uM after 24 hrs by Western blot analysis; type: functional, cell-based
Procedure, shortened: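 Caspase 3 measured by Western blot. RIPA lysates, 50 μg protein run on 12% SDS–PAGE. Anti-caspase 3 (1:1000) and tubulin loading control (1:10000) overnight at 4 °C; HRP secondary for 2 h. ECL detection and densitometry.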

[3] = Cell cycle arrest in mouse TA3/Ha cells assessed as accumulation at G0/G1 phase at 0.1 to 5 uM after 24 hrs; type: functional, cell-based
[4] = system: TA3/Ha; test: Induction of apoptosis in mouse TA3/Ha cells assessed as early stage apoptotic cells at 0.5 uM after 24 to 48 hrs using annexin V/propidium iodide staining by flow cytometry; type: functional, cell-based
Procedure, shortened: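 Annexin V-FITC/PI flow cytometry on 1 × 10^5 cells/mL treated for 24 and 48 h at 37 °C, 5% CO2. 5 min staining at room temperature; 5000 events recorded. Early apoptosis scored as annexin V+/PI−. Staurosporine 10 μM as positive control; at least three experiments, ANOVA with Bonferroni test.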

[5] = system: TA3/Ha; test: Cytotoxicity against mouse TA3/Ha cells up to 24 hrs by lactate dehydrogenase assay; type: functional, cell-based
Procedure, shortened: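 LDH release measured with a kit on 2 × 10^5 cells/mL incubated at 37 °C, 5% CO2, 90% humidity. Supernatant taken after centrifugation at 600g for 3 min, then 30 min with reaction mix at room temperature; absorbance read at 450 nm.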

[6] = system: TA3/Ha; test: Antitumor activity against mouse TA3/Ha cells allografted in CAF1-Jax mouse syngenic model assessed as increase of host survival at 10 mg/kg, ip administered every 48 hrs of 30 days; type: functional, organism-based; set-up: dose 10 mg/kg
[7] = system: TA3/Ha; test: Antitumor activity against mouse TA3/Ha cells allografted in CAF1-Jax mouse syngenic model assessed as inhibition of tumor growth at 10 mg/kg, ip administered every 48 hrs of 30 days; type: functional, organism-based; set-up: dose 10 mg/kg
Procedure, shortened: (§1)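 Adult male CAF1-Jax mice; 1.0 × 10^6 TA3/Ha cells in 0.1 mL 0.9% NaCl injected subcutaneously into the back. 10 mg/kg given ip every 48 h for 30 days to groups of six mice; controls received vehicle. Tumor diameters measured three times weekly; volume = (max diameter)(min diameter)²/2. Two independent experiments.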

[8] = system: Mus musculus; test: Toxicity in mouse TA3/Ha cells allografted CAF1-Jax mouse syngenic model at 10 mg/kg, ip administered every 48 hrs of 30 days; type: organism-based; set-up: dose 10 mg/kg, route intraperitoneal; conditions: in vivo; procedure, shortened: as §1
[9] = system: TA3/Ha; test: Induction of NAD(P)H oxidation in mouse TA3/Ha cells assessed as reduction of NAD(P)H/NAD(P)+ ratio at 2.5 mg of protein/mL by spectrofluorometer analysis; type: functional, cell-based
Procedure, shortened: (§2)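 NAD(P)H autofluorescence (ex 340, em 420 nm) at 25 °C with stirring. Medium: PBS pH 7.4, 2.5 mM glutamine, TA3 cells at 2.5 mg protein/mL. Rotenone (12 μM), FCCP (6 μM) or test cation added during the time course.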

[10] = Cytotoxicity against mouse TA3/Ha cells after 48 hrs by neutral red assay; type: functional, cell-based
Procedure, shortened: (§3)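 Neutral red uptake after 48 h exposure at 37 °C, 5% CO2. Seeding: 1 × 10^5 cells/mL for TA3, TA3-MTX-R and CCRF-CEM; 4 × 10^4 cells/mL for MM3MG. Dye at 100 μg/mL for 2 h, then ethanol/acetic acid extraction and absorbance at 540 nm. IC50 from variable-slope sigmoidal dose–response fit; at least three independent experiments in triplicate, mean ± SEM.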

[11] = Cytotoxicity against mouse multidrug-resistant TA3-MTX-R cells after 48 hrs by neutral red assay; type: functional, cell-based; procedure, shortened: as §3
[12] = system: CCRF-CEM; test: Cytotoxicity against human CCRF-CEM cells after 48 hrs by neutral red assay; type: functional, cell-based; procedure, shortened: as §3
[13] = Cytotoxicity against mouse MM3MG cells after 48 hrs by neutral red assay; type: cell-based; procedure, shortened: as §3
[14] = Ratio of IC50 for mouse MM3MG cells to IC50 for mouse TA3/Ha cells
Procedure, shortened: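 Ratio of 48 h neutral red IC50 values. MM3MG seeded at 4 × 10^4 cells/mL, TA3 at 1 × 10^5 cells/mL. Each IC50 from a variable-slope sigmoidal fit of at least three independent experiments.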

[15] = Uncoupling respiration effect in mouse TA3/Ha cells after 2 mins by polarographic analysis in presence of FCCP; type: functional
Procedure, shortened: (§4)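 Polarographic respiration of digitonin-permeabilized cells (0.013 μg/mg protein; 2.5 mg protein/mL) in PBS pH 7.4 with 10 mM succinate and 1 μg/mL oligomycin. Cations added in 3 μL DMSO. Atractyloside 5 nmol/mg protein was added before succinate. FCCP added at the end: 0.15 μM for TA3, 0.25 μM for TA3-MTX-R. Slope and K0.5 taken from log–log linear regression; at least three experiments.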

[16] = Uncoupling respiration effect in mouse TA3-MTX-R cells after 2 mins by polarographic analysis in presence of FCCP; type: functional; procedure, shortened: as §4
[17] = Uncoupling respiration effect in mouse TA3/Ha cells after 2 mins by polarographic analysis in presence of atractyloside; type: functional; procedure, shortened: as §4
[18] = Uncoupling respiration effect in mouse TA3-MTX-R cells after 2 mins by polarographic analysis in presence of atractyloside; type: functional; procedure, shortened: as §4
[19] = system: TA3/Ha; test: Reduction of ATP level in mouse TA3/Ha cells at 1 to 20 uM after 2 hrs by CellTiter-Glo luminescent assay; type: functional, cell-based
Procedure, shortened: (§5)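 CellTiter-Glo luminescence on 2 × 10^5 cells/mL incubated with cation for 2 h. Aliquot held 10 min at room temperature in the dark before reading; at least three experiments.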

[20] = system: TA3/Ha; test: Reduction of ATP level in mouse TA3/Ha cells after 2 hrs by CellTiter-Glo luminescent assay; type: functional, cell-based; procedure, shortened: as §5
[21] = Toxicity in mouse TA3/Ha cells assessed as cell membrane integrity after 24 hrs using propidium iodide by flow cytometry; type: cell-based; conditions: 2 to 4 h, in the assay text read “after 2 to 4 hrs” for “after 24 hrs”
Procedure, shortened: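 Membrane integrity by PI uptake on flow cytometry. Cells were seeded, grown for 24 h at 37 °C, 5% CO2, then given fresh medium with cation for 2 and 4 h before PI was added. Mean ± SEM of at least three experiments.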

[22] = system: TA3/Ha; test: Induction of NAD(P)H oxidation in mouse TA3/Ha cells assessed as reduction of NAD(P)H/NAD(P)+ ratio by spectrofluorometer analysis; type: functional, cell-based; procedure, shortened: as §2
[23] = system: TA3/Ha; test: Decrease of mitochondrial transmembrane potential in mouse TA3/Ha cell mitochondria at 0.5 uM after 5 mins by safranin staining; type: functional
Procedure, shortened: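 Safranin (20 μM) absorbance change at 511–533 nm in isolated mitochondria (1.0 mg/mL) in sucrose/KCl/Hepes pH 7.4 buffer with EGTA and phosphate. Baseline 5 min, then 2 mM glutamate + 2 mM malate for 5 min, then cation added. Mean ± SD of at least three experiments.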

[24] = system: TA3/Ha; test: Decrease of mitochondrial transmembrane potential in mouse TA3/Ha cell mitochondria at 0.5 uM after 5 mins by JC-1 staining; type: functional
[25] = system: TA3/Ha; test: Decrease of mitochondrial transmembrane potential in mouse TA3/Ha cell mitochondria at 0.5 uM after 5 mins by JC-1 staining in presence of ADP; type: functional
[26] = system: TA3/Ha; test: Induction of mitochondrial swelling in mouse TA3/Ha cell mitochondria at 0.05 to 0.20 mM by UV/vis spectrophotometer analysis; type: functional
[27] = system: TA3-MTX-R; test: Induction of mitochondrial swelling in mouse TA3-MTX-R cell mitochondria at 0.05 to 0.20 mM by UV/vis spectrophotometer analysis; type: functional
[28] = system: TA3/Ha; test: Induction of mitochondrial swelling in mouse TA3/Ha cell mitochondria at 0.15 mM by UV/vis spectrophotometer analysis in presence of cyclosporine-A; type: functional
Procedure, shortened: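 Same swelling set-up with TA3/Ha mitochondria (0.5 mg/mL, KCl/Tris pH 7.4, glutamate/malate) at 0.15 mM cation, with increasing cyclosporine concentrations.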

[29] = system: TA3/Ha; test: Induction of mitochondrial swelling in mouse TA3/Ha cell mitochondria at 0.15 mM by UV/vis spectrophotometer analysis in presence of N-ethylmaleimide; type: functional
Procedure, shortened: (§6)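 Same swelling set-up with TA3/Ha mitochondria at 0.15 mM cation, in the presence of NEM, DTT or NAC. Mean ± SEM of at least three experiments, ANOVA with Bonferroni test.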

[30] = system: TA3/Ha; test: Induction of mitochondrial swelling in mouse TA3/Ha cell mitochondria at 0.15 mM by UV/vis spectrophotometer analysis in presence of dithiothreitol; type: functional; procedure, shortened: as §6
[31] = system: TA3/Ha; test: Induction of mitochondrial swelling in mouse TA3/Ha cell mitochondria at 0.15 mM by UV/vis spectrophotometer analysis in presence of N-acetylcysteine; type: functional; procedure, shortened: as §6
[32] = system: TA3/Ha (Mus musculus); test: Induction of mitochondrial swelling in mouse TA3/Ha cell mitochondria at 0.15 mM by UV/vis spectrophotometer analysis in presence of cyclosporine-A
[33] = system: TA3/Ha (Mus musculus); test: Induction of mitochondrial swelling in mouse TA3/Ha cell mitochondria at 0.15 mM by UV/vis spectrophotometer analysis in presence of dithiothreitol
[34] = system: TA3/Ha (Mus musculus); test: Induction of mitochondrial swelling in mouse TA3/Ha cell mitochondria at 0.15 mM by UV/vis spectrophotometer analysis in presence of N-ethylmaleimide
[35] = system: TA3/Ha; test: Increase of oxygen consumption in mouse TA3/Ha cell mitochondria using glutamate and malate as substrate at 10^-4 M after 2 mins by polarographic analysis; type: functional
Procedure, shortened: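 Clark electrode polarography of isolated mitochondria (1.0 mg/mL) at 25 °C. Medium: sucrose/KCl, 3 mM phosphate, Hepes pH 7.0, 2 mM MgCl2. Substrates 2 mM glutamate + 2 mM malate; 0.5 mM ADP, oligomycin and KCN also used.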

## O=C(OCCCCCCCCCC[P+](c1ccccc1)(c1ccccc1)c1ccccc1)c1cc(O)c(O)c(O)c1.[Br-]
[1]
  Activity: Active
[2]
  Activity: Active
[3]
  Activity: Active
[4]
  Activity: Active
[5]
  Activity: Active
[6]
  Activity: Active
[7]
  TGI: Active
[8]
  Activity: Non-toxic
[9]
  Activity: Active
[10]
  IC50: 0.4 µM
[11]
  IC50: 0.38 µM
[12]
  IC50: 1.65 µM
[13]
  IC50: 7.1 µM
[14]
  Ratio IC50: 17
[15]
  K0.5: 1.21 µM
[16]
  K0.5: 1.8 ×10⁻⁵ M
[17]
  K0.5: 4.29 ×10⁻⁵ M
[18]
  K0.5: 5.24 ×10⁻⁵ M
[19]
  Activity: Active
[20]
  Activity: Dose-dependent effect
[21]
  Activity: Non-toxic
[22]
  Activity: Dose-dependent effect
[23]
  Activity: Active
[24]
  Activity: Active
[25]
  Activity: Active
[26]
  Activity: Active
[27]
  Activity: Active
[28]
  Activity: Active
[29]
  Activity: inactive
[30]
  Activity: inactive
[31]
  Activity: inactive
[32]
  Activity: Active
[33]
  Activity: inactive
[34]
  Activity: inactive

## O=C(OCCCCCCCC[P+](c1ccccc1)(c1ccccc1)c1ccccc1)c1cc(O)c(O)c(O)c1.[Br-]
[2]
  Activity: inactive
[4]
  Activity: Active
[5]
  Activity: Active
[10]
  IC50: 13.4 µM
[11]
  IC50: 14.4 µM
[12]
  IC50: 34.6 µM
[13]
  IC50: 29.4 µM
[35]
  Activity: Active
[15]
  K0.5: 2.25 ×10⁻⁴ M
[16]
  K0.5: 1.91 ×10⁻⁴ M
[19]
  Activity: Active
[20]
  Activity: Dose-dependent effect
[21]
  Activity: Non-toxic

Source: ChEMBL document CHEMBL3232958, “Antiproliferative and uncoupling effects of delocalized, lipophilic, cationic gallic acid derivatives on cancer cell lines. Validation in vivo in singenic mice” (J Med Chem, 2014)
